Results taken from ChEMBL document CHEMBL2029242 (J Med Chem, 2012).

Tests used:
[1] = molecular target: T1, Serine/threonine-protein kinase B-raf (Homo sapiens, UniProt P15056, V600E)
A-375 = assay: Cytotoxicity against human A375 cells expressing BRAF V600E mutant after 72 hrs by cell titer blue assay; format: functional, cell-based; conditions: A-375, 72 h
Method in brief: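 Cells were grown in ATCC-recommended media and kept overnight in 0.5% serum. They were then exposed to compound for 72 h, and Cell Titer Blue was added for 3 h. EC50 came from fluorometric concentration−response curves, run in duplicate and repeated at least once.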

[2] = molecular target: T1, Serine/threonine-protein kinase B-raf; remark: listed apart in the source
[3] = AUC (infinity) in Sprague-Dawley rat at 10 mg/kg, po; format: ADME, organism-based; parameters: time infinity, dose 10 mg/kg, route oral; conditions: plasma
Method in brief: (§1)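 Single-dose PK. Rats: male Sprague−Dawley, jugular-catheterized, 1 mg/kg iv in 3:1 PEG400/water (n = 2) and 10 mg/kg po in Pharmatek #6 (n = 3). Female athymic nude mice: 100 mg/kg po in Pharmatek #6 (n = 3). Beagle dogs and male cynomolgus monkeys (n = 3): crossover, 1 mg/kg iv and 10 mg/kg po in 22% HPβCD, overnight fast. Plasma LC-MS/MS to 24 h; noncompartmental parameters, mean ± SD.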

[4] = Cmax in Sprague-Dawley rat at 10 mg/kg, po; format: ADME, organism-based; parameters: dose 10 mg/kg, route oral; conditions: in vivo
Method in brief: as §1

[5] = Tmax in Sprague-Dawley rat at 10 mg/kg, po; format: ADME, organism-based; parameters: dose 10 mg/kg, route oral; conditions: in vivo
Method in brief: (§2)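 Male Sprague-Dawley rats (250–350 g, jugular-catheterized) received a single dose either iv at 1 mg/kg in 3:1 PEG400/water (n = 2) or po at 10 mg/kg in Pharmatek #6 (n = 3). Plasma was sampled at 5 min (iv only), 15 and 30 min, and 1, 2, 4, 6 and 24 h. Samples were analyzed by LC-MS/MS after acetonitrile precipitation. Parameters came from noncompartmental linear-trapezoidal analysis of individual animals.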

[6] = Volume of distribution in Sprague-Dawley rat at 1 mg/kg, iv and 10 mg/kg, po; format: ADME, organism-based; conditions: in vivo
Method in brief: as §2

[7] = Stability in rat liver microsomes assessed as compound remaining at 1 uM after 60 mins; format: ADME, Microsome; conditions: read-out: Stability
Method in brief: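 Pooled liver microsomes (0.5 mg/mL) were premixed with 0.1 M phosphate buffer pH 7.4, 6.5 mM MgCl2 and test compound (1 μM final, 0.2% DMSO). NADPH (1 mM) started the reaction at 37 °C, in duplicate. Minus-NADPH and testosterone controls were included. Aliquots were taken at 0, 5, 15, 30 and 60 min and quenched in acetonitrile containing internal standard.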

[8] = Clearance in Sprague-Dawley rat at 1 mg/kg, iv and 10 mg/kg, po; format: ADME, organism-based; conditions: in vivo
Method in brief: as §1

[9] = Oral bioavailability in Sprague-Dawley rat at 10 mg/kg; format: ADME, organism-based; conditions: in vivo
Method in brief: as §2

[10] = Terminal half life in Sprague-Dawley rat at 1 mg/kg, iv and 10 mg/kg, po; format: ADME, organism-based; conditions: in vivo, read-out: beta t1/2 (converted)
Method in brief: as §2

T1 sequence (P15056 2-766 V600E limits assumed): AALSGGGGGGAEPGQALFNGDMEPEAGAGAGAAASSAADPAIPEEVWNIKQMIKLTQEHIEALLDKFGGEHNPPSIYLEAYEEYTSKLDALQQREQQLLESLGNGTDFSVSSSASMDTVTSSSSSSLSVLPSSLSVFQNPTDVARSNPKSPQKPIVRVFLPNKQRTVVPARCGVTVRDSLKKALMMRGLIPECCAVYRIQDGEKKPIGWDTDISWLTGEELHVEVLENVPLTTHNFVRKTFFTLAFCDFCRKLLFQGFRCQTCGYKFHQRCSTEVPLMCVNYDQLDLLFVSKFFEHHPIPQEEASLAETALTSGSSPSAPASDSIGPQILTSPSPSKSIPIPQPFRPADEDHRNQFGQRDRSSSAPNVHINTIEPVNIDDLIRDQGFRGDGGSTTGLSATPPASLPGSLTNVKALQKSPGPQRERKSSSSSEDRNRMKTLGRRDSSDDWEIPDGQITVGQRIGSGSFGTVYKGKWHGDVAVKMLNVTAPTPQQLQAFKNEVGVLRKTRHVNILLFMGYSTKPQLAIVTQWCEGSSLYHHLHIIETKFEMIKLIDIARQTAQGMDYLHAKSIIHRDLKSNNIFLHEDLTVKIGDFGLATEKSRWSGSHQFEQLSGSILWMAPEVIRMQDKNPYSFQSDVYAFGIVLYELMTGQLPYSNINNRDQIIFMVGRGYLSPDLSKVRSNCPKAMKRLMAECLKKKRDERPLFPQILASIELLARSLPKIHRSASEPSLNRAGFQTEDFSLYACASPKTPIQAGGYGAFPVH

Row | SMILES | IC50 [1] [nM] | IC50 (A-375) [nM] | Kd [2] [nM] | AUC(0-inf) [3] [µM·h] | Cmax [4] [µM] | Tmax [5] [h] | Vd [6] [L/kg] | remaining at 1 h, 1 µM [7] [%] | clearance [8] [mL/min/kg] | bioavailability [9] [%] | half-life [10] [h]
1 | COc1cc2ncnc(Oc3cccc(NC(=O)Nc4cc(C(C)(C)C)nn4Cc4ccccc4)c3)c2cc1OC | 480 | 1870 | 175 | – | – | – | – | – | – | – | –
2 | COc1cc2ncnc(Oc3cccc(NC(=O)Nc4ccc(C(C)(C)C)cc4)c3)c2cc1OC | – | 3490 | – | – | – | – | – | – | – | – | –
3 | COc1cc2ncnc(Oc3cccc(NC(=O)Nc4cc(C(C)(C)C(F)(F)F)no4)c3)c2cc1OC | 174 | 549 | 66 | 40.7 | 4.7 | 1.7 | – | – | – | – | –
4 | COc1cc2ncnc(Sc3cccc(NC(=O)Nc4cc(C5(C(F)(F)F)CC5)on4)c3)c2cc1OC | 469 | 222 | 31 | – | – | – | – | – | – | – | –
5 | COc1cc2ncnc(Oc3cccc(NC(=O)Nc4cc(C(F)(F)F)no4)c3)c2cc1OC | 2230 | 5150 | 78 | – | – | – | – | – | – | – | –
6 | COc1cc2ncnc(Oc3cccc(NC(=O)Nc4cc(C(C)(C)F)on4)c3)c2cc1OC | 276 | 493 | 29 | 127 | 21.1 | 2 | 0.5 | 92 | 2.9 | 100 | 3.5
7 | COc1cc2ncnc(Oc3cccc(NC(=O)Nc4cc(-c5ccccc5)on4)c3)c2cc1OC | 956 | > 15000 | 136 | – | – | – | – | – | – | – | –
8 | COc1cc2ncnc(Oc3cccc(NC(=O)Nc4cc(-c5ccccc5)no4)c3)c2cc1OC | > 15000 | 7070 | 1450 | – | – | – | – | – | – | – | –
9 | COc1cc2ncnc(Sc3cccc(NC(=O)Nc4cc(C(C)(C)F)no4)c3)c2cc1OC | 84 | 1470 | 39 | – | – | – | – | – | – | – | –
10 | COc1cc2ncnc(Oc3cccc(NC(=O)Nc4cc(C(C)(C)C#N)no4)c3)c2cc1OC | 332 | 6160 | 48 | – | – | – | – | – | – | – | –
11 | COc1cc2ncnc(Sc3cccc(NC(=O)Nc4cc(C(C)(C)C(F)(F)F)on4)c3)c2cc1OC | 142 | > 15000 | 74 | – | – | – | – | – | – | – | –
12 | COc1cc2ncnc(Oc3cccc(NC(=O)Nc4cnn(C(C)(C)C)c4)c3)c2cc1OC | 1130 | > 15000 | 75 | – | – | – | – | – | – | – | –
13 | COc1cc2ncnc(Oc3cccc(NC(=O)Nc4cc(C(C)C)on4)c3)c2cc1OC | 355 | 527 | 19 | – | – | – | – | – | – | – | –
14 | COc1cc2ncnc(Oc3cccc(NC(=O)Nc4cc(C(C)(C)C)nn4C)c3)c2cc1OC | 336 | 4270 | 87 | – | – | – | – | – | – | – | –
15 | COc1cc2ncnc(Oc3cccc(NC(=O)Nc4cc(C5CCCC5)no4)c3)c2cc1OC | 1130 | 4380 | 122 | – | – | – | – | – | – | – | –
16 | COc1cc2ncnc(Oc3cccc(NC(=O)Nc4cc(C(C)(CF)CF)no4)c3)c2cc1OC | 339 | 1980 | 132 | – | – | – | – | – | – | – | –
17 | COc1cc2ncnc(Oc3cccc(NC(=O)Nc4cc(C5CCCC5)on4)c3)c2cc1OC | 134 | 488 | 37 | – | – | – | – | – | – | – | –
18 | COCC(C)(C)c1cc(NC(=O)Nc2cccc(Oc3ncnc4cc(OC)c(OC)cc34)c2)no1 | 324 | 1550 | 151 | – | – | – | – | – | – | – | –

Row | SMILES | IC50 [1] [nM] | IC50 (A-375) [nM] | Kd [2] [nM] | AUC(0-inf) [3] [µM·h] | Cmax [4] [µM] | Tmax [5] [h] | Vd [6] [L/kg] | remaining at 1 h, 1 µM [7] [%] | clearance [8] [mL/min/kg] | bioavailability [9] [%] | half-life [10] [h]
19 | COc1cc2ncnc(Sc3cccc(NC(=O)Nc4cc(C(C)(CF)CF)on4)c3)c2cc1OC | 93 | 223 | 50 | – | – | – | – | – | – | – | –
20 | COc1cc2ncnc(Oc3cccc(NC(=O)Nc4cc(C(C)(C)C(F)(F)F)nn4-c4ccccc4)c3)c2cc1OC | 62 | – | 271 | – | – | – | – | – | – | – | –
21 | COc1cc2ncnc(Oc3cccc(NC(=O)Nc4cc(C5(C(F)(F)F)CC5)on4)c3)c2cc1OC | 183 | 117 | 27 | – | – | – | – | – | – | – | –
22 | COc1cc2ncnc(Oc3cccc(NC(=O)Nc4cc(C(C)(CF)CF)on4)c3)c2cc1OC | 109 | 145 | 45 | – | – | – | – | – | – | – | –
23 | COc1cc2ncnc(Oc3cccc(NC(=O)Nc4cccc(C(C)(C)C)c4)c3)c2cc1OC | – | 1770 | – | – | – | – | – | – | – | – | –
24 | COc1cc2ncnc(Oc3cccc(NC(=O)Nc4cc(C(C)(C)C)nn4C4CCCCC4)c3)c2cc1OC | > 1670 | > 15000 | 174 | – | – | – | – | – | – | – | –
25 | COc1cc2ncnc(Oc3cccc(NC(=O)Nc4cc(C(C)(C)CO)on4)c3)c2cc1OC | 649 | > 15000 | 49 | – | – | – | – | – | – | – | –
26 | COc1cc2ncnc(Oc3cccc(NC(=O)Nc4cc(C(C)(C)C)nn4C(C)C)c3)c2cc1OC | 505 | 543 | 85 | – | – | – | – | – | – | – | –
27 | COc1cc2ncnc(Oc3cccc(NC(=O)Nc4cc(C(C)(C)F)no4)c3)c2cc1OC | 155 | 125 | 44 | 42 | 7.9 | 2 | 0.6 | 82 | 4 | 48 | 4.7
28 | COc1cc2ncnc(Oc3cccc(NC(=O)Nc4cc(C(C)C)no4)c3)c2cc1OC | 340 | 2960 | 31 | – | – | – | – | – | – | – | –
29 | COc1cc2ncnc(Oc3cccc(NC(=O)Nc4cc(C)on4)c3)c2cc1OC | > 15000 | > 15000 | 678 | – | – | – | – | – | – | – | –
30 | COc1cc2ncnc(Oc3cccc(NC(=O)Nc4cc(C(C)(C)C)on4)c3)c2cc1OC | – | 328 | – | 17 | 11 | 0.8 | 0.5 | 46 | 7.3 | 49 | 19.2
31 | COc1cc2ncnc(Oc3cccc(NC(=O)Nc4cc(C(C)(C)C)nn4CC(C)C)c3)c2cc1OC | 681 | 1160 | 101 | – | – | – | – | – | – | – | –
32 | COc1cc2ncnc(Oc3cccc(NC(=O)Nc4cc(C(C)(F)F)no4)c3)c2cc1OC | 645 | 694 | 76 | – | – | – | – | – | – | – | –
33 | COc1cc2ncnc(Oc3cccc(NC(=O)Nc4cc(C(C)(C)C)nn4-c4ccccc4)c3)c2cc1OC | 21 | – | 295 | 25.9 | 6.7 | 1.3 | 0.3 | – | 3.1 | 33 | 4.2
34 | COc1cc2ncnc(Oc3cccc(NC(=O)Nc4cc(C(C)(C)C)no4)c3)c2cc1OC | – | – | – | 1.9 | 0.7 | 0.8 | 1 | 51 | 9.8 | 6 | 8.2
35 | COc1cc2ncnc(Oc3cccc(NC(=O)Nc4cc(C5(C(F)(F)F)CCC5)no4)c3)c2cc1OC | 308 | 2240 | 129 | – | – | – | – | – | – | – | –
